The text below walks through data of ChEMBL document CHEMBL5653631, “A Potent and Selective ULK1 Inhibitor Suppresses Autophagy and Sensitizes Cancer Cells to Nutrient Stress” (iScience, 2018).

Test [1] deals with cAMP-dependent protein kinase catalytic subunit beta (Homo sapiens) (UniProt P22694). The experiment in a line: Inhibition of human recombinant PKACbeta at 15 nM related to control ULK1.
Test [2] concerns the target T1, Aurora kinase A (Homo sapiens) (UniProt O14965).
T1 sequence (whole entry): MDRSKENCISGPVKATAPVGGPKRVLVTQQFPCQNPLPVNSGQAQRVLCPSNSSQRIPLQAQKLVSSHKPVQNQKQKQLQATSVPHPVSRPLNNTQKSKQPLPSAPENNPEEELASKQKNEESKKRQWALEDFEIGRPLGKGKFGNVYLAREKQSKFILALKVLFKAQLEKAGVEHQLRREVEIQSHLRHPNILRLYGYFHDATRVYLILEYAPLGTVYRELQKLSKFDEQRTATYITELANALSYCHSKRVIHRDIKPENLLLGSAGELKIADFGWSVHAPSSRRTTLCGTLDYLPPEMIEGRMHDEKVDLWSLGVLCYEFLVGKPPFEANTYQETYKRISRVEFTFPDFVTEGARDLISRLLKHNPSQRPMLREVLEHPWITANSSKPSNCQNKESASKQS
The experiment in a line: Inhibition of human recombinant AurA at 15 nM in presence of ATP by radiometric assay relative to control. In short, it runs like this:
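Panel of 327 recombinant human kinases, each assayed in vitro by radiometric activity assay in duplicate at a single inhibitor concentration per compound, chosen with reference to its ULK1 inhibition. Activity remaining was expressed as percent of vehicle control, and percent inhibition was calculated as 100 minus percent activity remaining.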

Test [3] addresses Calcium/calmodulin-dependent protein kinase type 1D (Homo sapiens) (UniProt Q8IU85). The experiment in a line: Inhibition of human recombinant CaMK1d at 40 nM in presence of ATP by radiometric assay relative to control.
For test [4], the target named is T2, Tyrosine-protein kinase JAK3 (Homo sapiens) (UniProt P52333).
T2 sequence (whole entry): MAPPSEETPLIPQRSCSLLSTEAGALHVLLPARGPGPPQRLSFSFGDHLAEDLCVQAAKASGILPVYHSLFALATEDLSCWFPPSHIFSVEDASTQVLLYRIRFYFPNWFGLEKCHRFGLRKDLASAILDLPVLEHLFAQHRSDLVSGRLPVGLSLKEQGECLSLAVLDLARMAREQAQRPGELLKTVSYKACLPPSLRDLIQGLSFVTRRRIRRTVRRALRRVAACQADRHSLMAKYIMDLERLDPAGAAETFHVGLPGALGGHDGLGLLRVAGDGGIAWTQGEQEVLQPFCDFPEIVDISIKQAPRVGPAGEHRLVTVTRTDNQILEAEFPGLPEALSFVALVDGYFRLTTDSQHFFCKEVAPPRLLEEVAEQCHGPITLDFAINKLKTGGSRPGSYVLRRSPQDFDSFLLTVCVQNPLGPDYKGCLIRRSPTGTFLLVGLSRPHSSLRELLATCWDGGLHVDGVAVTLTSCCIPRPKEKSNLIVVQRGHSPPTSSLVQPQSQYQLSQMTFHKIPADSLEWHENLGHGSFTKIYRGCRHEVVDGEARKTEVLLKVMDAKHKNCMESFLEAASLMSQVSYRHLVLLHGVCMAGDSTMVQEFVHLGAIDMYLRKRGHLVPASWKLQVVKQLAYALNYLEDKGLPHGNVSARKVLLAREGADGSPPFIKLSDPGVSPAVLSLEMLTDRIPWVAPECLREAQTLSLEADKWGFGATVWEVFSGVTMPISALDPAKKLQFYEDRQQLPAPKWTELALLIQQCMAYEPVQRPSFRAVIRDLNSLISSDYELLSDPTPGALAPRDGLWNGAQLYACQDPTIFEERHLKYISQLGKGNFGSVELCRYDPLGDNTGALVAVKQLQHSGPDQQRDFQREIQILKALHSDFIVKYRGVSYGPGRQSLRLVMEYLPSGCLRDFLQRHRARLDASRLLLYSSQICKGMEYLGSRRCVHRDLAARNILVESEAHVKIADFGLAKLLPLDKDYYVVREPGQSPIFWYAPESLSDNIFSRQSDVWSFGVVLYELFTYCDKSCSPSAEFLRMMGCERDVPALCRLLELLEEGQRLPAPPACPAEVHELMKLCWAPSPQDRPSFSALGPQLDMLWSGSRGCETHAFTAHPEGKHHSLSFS
The experiment in a line: Inhibition of human recombinant JAK3 at 40 nM in presence of ATP by radiometric assay relative to control.

Test [5] addresses Ribosomal protein S6 kinase alpha-1 (Homo sapiens) (UniProt Q15418). The experiment in a line: Inhibition of human recombinant RSK1 at 40 nM related to control ULK1.
Test [6] deals with Tyrosine-protein kinase JAK2 (Homo sapiens) (UniProt O60674). The experiment in a line: Inhibition of human recombinant JAK2 at 40 nM in presence of ATP by radiometric assay relative to control.
Sequence of Tyrosine-protein kinase JAK2 (Homo sapiens) (O60674 whole entry): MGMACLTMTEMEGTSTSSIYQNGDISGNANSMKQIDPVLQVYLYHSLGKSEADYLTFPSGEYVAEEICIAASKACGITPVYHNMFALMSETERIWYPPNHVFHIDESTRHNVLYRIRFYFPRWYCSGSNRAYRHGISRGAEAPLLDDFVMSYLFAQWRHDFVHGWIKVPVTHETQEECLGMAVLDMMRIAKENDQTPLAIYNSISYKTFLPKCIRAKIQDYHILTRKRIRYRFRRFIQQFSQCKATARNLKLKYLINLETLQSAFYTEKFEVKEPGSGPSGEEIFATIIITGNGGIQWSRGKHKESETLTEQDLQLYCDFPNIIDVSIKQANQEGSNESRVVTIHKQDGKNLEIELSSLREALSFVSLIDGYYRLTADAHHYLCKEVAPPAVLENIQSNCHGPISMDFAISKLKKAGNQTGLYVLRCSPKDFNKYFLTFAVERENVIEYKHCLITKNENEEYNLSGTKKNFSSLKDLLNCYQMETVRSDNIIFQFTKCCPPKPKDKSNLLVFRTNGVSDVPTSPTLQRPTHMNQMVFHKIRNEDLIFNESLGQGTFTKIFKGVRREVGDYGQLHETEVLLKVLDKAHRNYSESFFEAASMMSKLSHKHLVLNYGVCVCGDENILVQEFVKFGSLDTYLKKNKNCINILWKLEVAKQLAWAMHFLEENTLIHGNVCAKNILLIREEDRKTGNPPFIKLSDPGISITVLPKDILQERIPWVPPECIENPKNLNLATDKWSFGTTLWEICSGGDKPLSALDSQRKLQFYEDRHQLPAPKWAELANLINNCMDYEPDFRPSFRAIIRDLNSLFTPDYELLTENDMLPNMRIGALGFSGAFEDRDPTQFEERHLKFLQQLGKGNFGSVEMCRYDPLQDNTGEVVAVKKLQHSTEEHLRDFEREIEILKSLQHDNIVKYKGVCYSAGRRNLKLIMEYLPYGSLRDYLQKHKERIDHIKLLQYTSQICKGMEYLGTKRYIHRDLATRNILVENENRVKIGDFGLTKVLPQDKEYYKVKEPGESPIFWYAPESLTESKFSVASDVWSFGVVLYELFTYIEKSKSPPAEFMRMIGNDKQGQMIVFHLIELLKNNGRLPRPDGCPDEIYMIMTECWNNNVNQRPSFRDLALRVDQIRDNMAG
Test [7] concerns the target Casein kinase II subunit alpha' (Homo sapiens) (UniProt P19784). The experiment in a line: Inhibition of human recombinant CK2a2 at 40 nM related to control ULK1.
Test [8] addresses Fibroblast growth factor receptor 2 (Homo sapiens) (UniProt P21802). The experiment in a line: Inhibition of human recombinant FGFR2 at 40 nM in presence of ATP by radiometric assay relative to control.
The target of test [9] is Fibroblast growth factor receptor 1 (Homo sapiens) (UniProt P11362). The experiment in a line: Inhibition of human recombinant FGFR1 at 500 nM in presence of ATP by radiometric assay relative to control.
Sequence of Fibroblast growth factor receptor 1 (Homo sapiens) (P11362 22-822 limits assumed): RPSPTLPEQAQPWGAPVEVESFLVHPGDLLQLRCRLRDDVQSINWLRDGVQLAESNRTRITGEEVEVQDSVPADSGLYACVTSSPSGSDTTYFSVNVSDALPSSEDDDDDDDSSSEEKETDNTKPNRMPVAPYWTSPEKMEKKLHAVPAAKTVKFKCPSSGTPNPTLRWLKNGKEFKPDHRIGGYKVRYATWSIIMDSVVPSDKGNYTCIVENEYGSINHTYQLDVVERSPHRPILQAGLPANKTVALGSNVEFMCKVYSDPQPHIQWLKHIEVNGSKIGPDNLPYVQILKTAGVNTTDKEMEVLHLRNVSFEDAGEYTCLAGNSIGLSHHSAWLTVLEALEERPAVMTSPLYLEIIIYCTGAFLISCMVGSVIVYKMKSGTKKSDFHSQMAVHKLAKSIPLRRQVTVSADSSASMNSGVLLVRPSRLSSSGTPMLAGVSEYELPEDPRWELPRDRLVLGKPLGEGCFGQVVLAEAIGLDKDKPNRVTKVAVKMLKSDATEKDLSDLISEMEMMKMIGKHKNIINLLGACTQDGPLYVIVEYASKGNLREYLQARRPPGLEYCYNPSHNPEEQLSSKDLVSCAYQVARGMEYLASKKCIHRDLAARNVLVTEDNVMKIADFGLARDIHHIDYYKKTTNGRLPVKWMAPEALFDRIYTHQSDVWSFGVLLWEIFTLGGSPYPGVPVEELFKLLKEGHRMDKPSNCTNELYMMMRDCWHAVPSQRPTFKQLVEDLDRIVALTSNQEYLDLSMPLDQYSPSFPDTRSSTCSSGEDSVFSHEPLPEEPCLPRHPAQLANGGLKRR
Test [10] addresses Serine/threonine-protein kinase N1 (Homo sapiens) (UniProt Q16512). The experiment in a line: Inhibition of human recombinant PKN1 at 500 nM related to control ULK1.
In test [11] the target is Ephrin type-A receptor 2 (Homo sapiens) (UniProt P29317). The experiment in a line: Inhibition of human recombinant EphA2 at 500 nM in presence of ATP by radiometric assay relative to control.

Sequence of Ribosomal protein S6 kinase alpha-1 (Homo sapiens) (Q15418 whole entry): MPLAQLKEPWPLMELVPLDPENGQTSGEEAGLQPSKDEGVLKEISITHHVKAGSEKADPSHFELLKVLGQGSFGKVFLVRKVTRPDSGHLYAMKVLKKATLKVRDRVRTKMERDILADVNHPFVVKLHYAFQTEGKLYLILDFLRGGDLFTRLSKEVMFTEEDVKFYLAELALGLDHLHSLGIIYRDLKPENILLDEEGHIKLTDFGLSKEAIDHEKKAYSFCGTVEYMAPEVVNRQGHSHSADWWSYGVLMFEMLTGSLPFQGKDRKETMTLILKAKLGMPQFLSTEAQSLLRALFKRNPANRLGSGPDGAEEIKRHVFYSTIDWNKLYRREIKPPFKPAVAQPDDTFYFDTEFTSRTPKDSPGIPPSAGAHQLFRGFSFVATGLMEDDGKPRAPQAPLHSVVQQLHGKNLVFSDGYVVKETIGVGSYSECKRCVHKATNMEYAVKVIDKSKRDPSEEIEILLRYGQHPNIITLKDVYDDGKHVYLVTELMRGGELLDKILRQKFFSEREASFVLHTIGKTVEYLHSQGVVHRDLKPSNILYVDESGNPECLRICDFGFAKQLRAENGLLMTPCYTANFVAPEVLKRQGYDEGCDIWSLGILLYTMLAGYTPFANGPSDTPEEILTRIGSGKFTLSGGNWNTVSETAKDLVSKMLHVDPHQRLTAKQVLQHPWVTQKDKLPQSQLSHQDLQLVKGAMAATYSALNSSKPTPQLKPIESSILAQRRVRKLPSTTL
Sequence of Casein kinase II subunit alpha' (Homo sapiens) (P19784 whole entry, looked up): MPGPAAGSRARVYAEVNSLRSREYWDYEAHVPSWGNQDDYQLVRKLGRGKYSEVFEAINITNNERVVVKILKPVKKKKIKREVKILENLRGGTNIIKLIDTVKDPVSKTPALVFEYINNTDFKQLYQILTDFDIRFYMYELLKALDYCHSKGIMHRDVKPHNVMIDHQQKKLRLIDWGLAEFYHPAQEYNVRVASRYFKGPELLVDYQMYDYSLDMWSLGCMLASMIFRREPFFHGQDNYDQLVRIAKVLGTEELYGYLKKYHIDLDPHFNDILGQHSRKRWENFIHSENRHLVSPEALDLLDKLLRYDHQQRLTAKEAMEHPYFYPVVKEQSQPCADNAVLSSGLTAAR
Sequence of Serine/threonine-protein kinase N1 (Homo sapiens) (Q16512 2-942 limits assumed): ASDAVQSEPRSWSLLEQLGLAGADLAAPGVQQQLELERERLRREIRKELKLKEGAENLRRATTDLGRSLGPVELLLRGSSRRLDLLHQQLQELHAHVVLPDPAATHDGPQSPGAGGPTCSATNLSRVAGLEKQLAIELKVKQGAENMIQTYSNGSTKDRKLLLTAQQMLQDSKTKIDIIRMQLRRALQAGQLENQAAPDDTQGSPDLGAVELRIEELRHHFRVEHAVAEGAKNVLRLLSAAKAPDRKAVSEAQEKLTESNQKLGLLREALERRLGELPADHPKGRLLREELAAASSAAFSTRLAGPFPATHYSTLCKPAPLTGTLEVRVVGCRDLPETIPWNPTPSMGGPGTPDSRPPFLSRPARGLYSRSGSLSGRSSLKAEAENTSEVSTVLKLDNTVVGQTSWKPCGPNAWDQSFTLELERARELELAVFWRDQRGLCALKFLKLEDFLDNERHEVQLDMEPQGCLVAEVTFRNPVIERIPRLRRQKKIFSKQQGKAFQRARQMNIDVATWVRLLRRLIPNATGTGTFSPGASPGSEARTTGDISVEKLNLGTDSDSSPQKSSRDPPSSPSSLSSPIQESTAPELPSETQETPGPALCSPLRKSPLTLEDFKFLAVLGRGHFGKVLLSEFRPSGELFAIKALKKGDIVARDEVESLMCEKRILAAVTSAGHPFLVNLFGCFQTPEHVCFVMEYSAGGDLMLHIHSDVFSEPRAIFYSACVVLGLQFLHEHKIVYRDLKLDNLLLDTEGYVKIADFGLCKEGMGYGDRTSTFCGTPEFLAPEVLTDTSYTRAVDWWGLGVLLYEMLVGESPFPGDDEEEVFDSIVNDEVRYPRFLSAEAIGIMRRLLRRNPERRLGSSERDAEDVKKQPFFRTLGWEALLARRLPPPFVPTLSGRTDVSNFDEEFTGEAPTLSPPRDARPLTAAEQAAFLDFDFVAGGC
Sequence of Calcium/calmodulin-dependent protein kinase type 1D (Homo sapiens) (Q8IU85 whole entry, looked up): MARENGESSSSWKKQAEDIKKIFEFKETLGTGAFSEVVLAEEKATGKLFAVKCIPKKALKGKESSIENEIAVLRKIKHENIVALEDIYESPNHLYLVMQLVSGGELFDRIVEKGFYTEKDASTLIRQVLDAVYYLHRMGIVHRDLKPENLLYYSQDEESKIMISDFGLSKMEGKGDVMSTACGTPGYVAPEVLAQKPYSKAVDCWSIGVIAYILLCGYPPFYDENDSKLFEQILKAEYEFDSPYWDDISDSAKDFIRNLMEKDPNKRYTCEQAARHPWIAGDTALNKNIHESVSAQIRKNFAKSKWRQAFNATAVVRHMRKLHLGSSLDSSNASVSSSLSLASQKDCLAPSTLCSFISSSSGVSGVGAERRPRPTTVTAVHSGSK

As a reminder, the inhibition is the relative decrease from the control value, in per cent. In the case of `CC(C)[C@H](NC(=O)c1cc(-c2cnn3cc(-c4ccc(OCCN5CCCCC5)cc4)cnc23)cs1)C(F)(F)F`, the fold change (FC) in [1] worked out at 0. The inhibition in test [2] is 13%.
Turning to `O=C(N[C@@H](C1CC1)C(F)(F)F)c1cc(-c2cnn3cc(-c4ccc(F)cc4)cnc23)cs1`, the inhibition in [3], in [4], in test [6] and in test [8] was 0% in each case. The fold change (FC) in test [5] and in test [7] was 0.11 in each case.
Regarding `CNC(=O)c1ccccc1Oc1nc(Nc2cc(OC)c(OC)c(OC)c2)ncc1Br`, the inhibition in test [9] amounted to 35%; in test [11] it was 2%. Moreover, the fold change (FC) in [10] was determined as 0.
